ChEMBL document CHEMBL1156750 (Bioorg Med Chem Lett, 2009)
“And” between values parts separate entries of the source, which are not always exact repeats. Equal entries are not always repeated.

What was measured:
[1] = target: Amine oxidase [flavin-containing] A (Rattus norvegicus, UniProt P21396); experiment: Inhibition of rat MAO-A at 10 uM
[2] = target: Amine oxidase [flavin-containing] B (Rattus norvegicus, UniProt P19643); experiment: Inhibition of rat MAO-B at 10 uM
[3] = target: T1, Voltage-gated L-type calcium channel (Rattus norvegicus, UniProt P22002+Q02485+P27732); experiment: Inhibition of rat L type calcium channel at DHP site at 10 uM
[4] = target: T1, Voltage-gated L-type calcium channel; experiment: Inhibition of rat L type calcium channel at verapamil site at 10 uM
[5] = Total clearance in rat at 10 mg/kg, iv; type: ADME, organism-based; set-up: dose 10 mg/kg, route intravenous; details: in vivo
Method in brief: (§1)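 Pharmacokinetics in fasted rat, dog and monkey, n = 3 per species. The compound was dosed at 10 mg/mL in PEG400/water (1:1, v/v). Doses were 10 mg/kg iv and po in rat, 2 mg/kg iv and po in dog, and 10 mg/kg iv and po in monkey. Clearance, Vdss, MRT and Tmax were derived from plasma profiles; oral bioavailability came from the po and iv data.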

[6] = Volume of distribution in steady state in rat at 10 mg/kg, iv; type: ADME, organism-based; set-up: dose 10 mg/kg, route intravenous; details: in vivo, read-out: Vdss; method in brief: as §1
[7] = Half life in rat at 10 mg/kg, iv; type: ADME, organism-based; set-up: dose 10 mg/kg, route intravenous; details: in vivo
Method in brief: (§2)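 Fasted animals, n = 3 per species (rat, dog, monkey). Compound was dosed iv or po in a vehicle of 10 mg/mL in PEG400/water (1:1, v/v). Parameters reported were CLtotal, Vdss, t1/2, MRT, Cmax, Tmax and oral bioavailability.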

[8] = […] residence time in rat at 10 mg/kg, iv; type: ADME, organism-based; set-up: dose 10 mg/kg, route intravenous; details: in vivo; method in brief: as §1
[9] = Cmax in rat at 10 mg/kg, po; type: ADME, organism-based; set-up: dose 10 mg/kg, route oral; details: in vivo; method in brief: as §2
[10] = Tmax in rat at 10 mg/kg, po; type: ADME, organism-based; set-up: dose 10 mg/kg, route oral; details: in vivo; method in brief: as §1
[11] = Oral bioavailability in rat at 10 mg/kg; type: ADME, organism-based; details: in vivo; method in brief: as §1
[12] = Total clearance in dog at 2 mg/kg, iv; type: ADME, organism-based, Canis lupus familiaris; set-up: dose 2 mg/kg, route intravenous; details: in vivo; method in brief: as §1
[13] = Volume of distribution in steady state in dog at 2 mg/kg, iv; type: ADME, organism-based, Canis lupus familiaris; set-up: dose 2 mg/kg, route intravenous; details: in vivo, read-out: Vdss; method in brief: as §1
[14] = Half life in dog at 2 mg/kg, iv; type: ADME, organism-based, Canis lupus familiaris; set-up: dose 2 mg/kg, route intravenous; details: in vivo; method in brief: as §2
[15] = […] residence time in dog at 2 mg/kg, iv; type: ADME, organism-based, Canis lupus familiaris; set-up: dose 2 mg/kg, route intravenous; details: in vivo; method in brief: as §1
[16] = Cmax in dog at 2 mg/kg, po; type: ADME, organism-based, Canis lupus familiaris; set-up: dose 2 mg/kg, route oral; details: in vivo; method in brief: as §2
[17] = Tmax in dog at 2 mg/kg, po; type: ADME, organism-based, Canis lupus familiaris; set-up: dose 2 mg/kg, route oral; details: in vivo; method in brief: as §1
[18] = Oral bioavailability in dog at 2 mg/kg; type: ADME, organism-based, Canis lupus familiaris; details: in vivo; method in brief: as §1
[19] = Total clearance in monkey at 10 mg/kg, iv; type: ADME, organism-based, Macaca mulatta; set-up: dose 10 mg/kg, route intravenous; details: rhesus monkey, in vivo; method in brief: as §1
[20] = Volume of distribution in steady state in monkey at 10 mg/kg, iv; type: ADME, organism-based, Macaca mulatta; set-up: dose 10 mg/kg, route intravenous; details: rhesus monkey, in vivo, read-out: Vdss; method in brief: as §1
[21] = Half life in monkey at 10 mg/kg, iv; type: ADME, organism-based, Macaca mulatta; set-up: dose 10 mg/kg, route intravenous; details: rhesus monkey, in vivo; method in brief: as §2
[22] = […] residence time in monkey at 10 mg/kg, iv; type: ADME, organism-based, Macaca mulatta; set-up: dose 10 mg/kg, route intravenous; details: rhesus monkey, in vivo; method in brief: as §1
[23] = Cmax in monkey at 10 mg/kg, po; type: ADME, organism-based, Macaca mulatta; set-up: dose 10 mg/kg, route oral; details: rhesus monkey, in vivo; method in brief: as §2
[24] = Tmax in monkey at 10 mg/kg, po; type: ADME, organism-based, Macaca mulatta; set-up: dose 10 mg/kg, route oral; details: rhesus monkey, in vivo; method in brief: as §1
[25] = Oral bioavailability in monkey at 10 mg/kg; type: ADME, organism-based, Macaca mulatta; details: rhesus monkey, in vivo; method in brief: as §1
Prothrombin = Prothrombin (Homo sapiens, UniProt P00734); experiment: Inhibition of human Thrombin
[26] = target: Vitamin K-dependent protein C (Homo sapiens, UniProt P04070); experiment: Inhibition of human Activated protein C
[27] = target: Urokinase-type plasminogen activator (Homo sapiens, UniProt P00749); experiment: Inhibition of human u-PA
Plasminogen = Plasminogen (Homo sapiens, UniProt P00747); experiment: Inhibition of human plasmin
[28] = target: Tissue-type plasminogen activator (Homo sapiens, UniProt P00750); experiment: Inhibition of human t-PA
[29] = Plasma protein binding in Sprague-Dawley rat plasma at 30 mg/kg, id; type: ADME, organism-based; set-up: dose 30 mg/kg, route intraduodenal; details: read-out: PPB (converted)
Cytochrome P450 3A4 [30] = target: T2, Cytochrome P450 3A4 (Homo sapiens, UniProt P08684); experiment: Inhibition of CYP3A4 using BZR as substrate; type: ADME
Cytochrome P450 3A4 [31] = target: T2, Cytochrome P450 3A4; experiment: Inhibition of CYP3A4 by HHA assay; type: ADME
Cytochrome P450 2D6 [32] = target: T3, Cytochrome P450 2D6 (Homo sapiens, UniProt P10635); experiment: Inhibition of CYP2D6 by HHA assay; type: ADME
Cytochrome P450 2C9 [33] = target: T4, Cytochrome P450 2C9 (Homo sapiens, UniProt P11712); experiment: Inhibition of CYP2C9 by HHA assay; type: ADME
Cytochrome P450 2C19 [34] = target: T5, Cytochrome P450 2C19 (Homo sapiens, UniProt P33261); experiment: Inhibition of CYP2C19 by HHA assay; type: ADME
[35] = target: Nuclear receptor subfamily 1 group I member 2 (Homo sapiens, UniProt O75469); experiment: Inhibition of PXR
[36] = target: Voltage-gated inwardly rectifying potassium channel KCNH2 (Homo sapiens, UniProt Q12809); experiment: Inhibition of human ERG
Cytochrome P450 1A2 = Cytochrome P450 1A2 (Homo sapiens, UniProt P05177); experiment: Inhibition of CYP1A2; type: ADME
Cytochrome P450 2D6 [37] = target: T3, Cytochrome P450 2D6; experiment: Inhibition of CYP2D6; type: ADME
Cytochrome P450 3A4 [38] = target: T2, Cytochrome P450 3A4; experiment: Inhibition of CYP3A4 using BFC as a substrate; type: ADME
Cytochrome P450 2C19 [39] = target: T5, Cytochrome P450 2C19; experiment: Inhibition of CYP2C19; type: ADME
Cytochrome P450 2C9 [40] = target: T4, Cytochrome P450 2C9; experiment: Inhibition of CYP2C9; type: ADME

T5 sequence (P33261 whole entry): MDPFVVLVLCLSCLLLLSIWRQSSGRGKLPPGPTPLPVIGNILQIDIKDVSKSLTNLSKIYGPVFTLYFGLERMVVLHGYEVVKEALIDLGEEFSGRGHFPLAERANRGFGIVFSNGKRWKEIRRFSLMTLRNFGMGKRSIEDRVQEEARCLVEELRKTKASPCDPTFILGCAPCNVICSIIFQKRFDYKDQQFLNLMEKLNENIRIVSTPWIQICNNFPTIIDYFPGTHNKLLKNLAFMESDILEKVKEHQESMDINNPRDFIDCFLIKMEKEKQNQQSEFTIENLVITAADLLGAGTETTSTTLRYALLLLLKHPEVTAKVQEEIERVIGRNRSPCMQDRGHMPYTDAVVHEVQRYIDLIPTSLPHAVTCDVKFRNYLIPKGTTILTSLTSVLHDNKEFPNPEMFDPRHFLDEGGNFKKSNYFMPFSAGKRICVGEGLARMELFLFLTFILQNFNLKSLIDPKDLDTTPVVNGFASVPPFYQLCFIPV
T2 sequence (P08684 whole entry): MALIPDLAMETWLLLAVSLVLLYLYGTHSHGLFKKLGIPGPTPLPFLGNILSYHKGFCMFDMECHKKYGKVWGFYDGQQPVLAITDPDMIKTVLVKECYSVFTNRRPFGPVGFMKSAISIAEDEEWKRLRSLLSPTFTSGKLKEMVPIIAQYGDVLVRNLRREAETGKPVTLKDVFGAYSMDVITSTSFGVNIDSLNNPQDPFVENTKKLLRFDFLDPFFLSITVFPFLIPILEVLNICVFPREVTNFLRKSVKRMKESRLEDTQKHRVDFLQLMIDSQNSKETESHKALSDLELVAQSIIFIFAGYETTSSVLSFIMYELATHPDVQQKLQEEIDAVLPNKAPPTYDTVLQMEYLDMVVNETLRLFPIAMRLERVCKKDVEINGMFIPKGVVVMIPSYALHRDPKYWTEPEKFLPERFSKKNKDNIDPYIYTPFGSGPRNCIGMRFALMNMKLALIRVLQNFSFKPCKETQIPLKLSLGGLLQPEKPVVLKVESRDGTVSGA
T4 sequence (P11712 whole entry): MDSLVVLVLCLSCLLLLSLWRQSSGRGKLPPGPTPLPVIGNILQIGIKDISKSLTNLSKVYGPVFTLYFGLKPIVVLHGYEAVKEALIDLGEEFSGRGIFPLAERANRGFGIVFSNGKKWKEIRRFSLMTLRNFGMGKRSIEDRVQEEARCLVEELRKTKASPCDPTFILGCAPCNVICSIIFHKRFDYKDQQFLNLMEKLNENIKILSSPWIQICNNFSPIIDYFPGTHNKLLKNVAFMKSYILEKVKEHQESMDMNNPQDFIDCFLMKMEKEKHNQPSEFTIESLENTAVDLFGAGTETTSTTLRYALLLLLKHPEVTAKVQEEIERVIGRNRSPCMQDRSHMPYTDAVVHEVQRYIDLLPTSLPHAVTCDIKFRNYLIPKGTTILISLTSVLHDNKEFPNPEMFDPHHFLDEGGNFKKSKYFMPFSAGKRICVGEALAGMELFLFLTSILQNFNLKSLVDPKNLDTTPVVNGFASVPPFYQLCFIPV
T3 sequence (P10635 whole entry): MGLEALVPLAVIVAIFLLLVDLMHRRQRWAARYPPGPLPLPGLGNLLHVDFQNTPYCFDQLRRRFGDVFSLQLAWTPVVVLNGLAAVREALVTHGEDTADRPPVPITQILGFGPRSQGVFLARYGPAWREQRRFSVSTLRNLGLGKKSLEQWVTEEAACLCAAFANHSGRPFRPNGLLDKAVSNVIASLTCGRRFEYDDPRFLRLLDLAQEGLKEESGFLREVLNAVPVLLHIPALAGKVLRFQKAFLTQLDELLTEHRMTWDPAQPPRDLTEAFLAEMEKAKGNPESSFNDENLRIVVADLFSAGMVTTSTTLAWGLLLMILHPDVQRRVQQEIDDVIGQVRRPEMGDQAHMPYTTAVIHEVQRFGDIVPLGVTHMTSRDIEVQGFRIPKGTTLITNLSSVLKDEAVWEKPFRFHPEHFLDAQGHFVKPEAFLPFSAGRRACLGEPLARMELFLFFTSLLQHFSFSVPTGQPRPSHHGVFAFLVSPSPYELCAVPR
Sequence of Nuclear receptor subfamily 1 group I member 2 (O75469 whole entry): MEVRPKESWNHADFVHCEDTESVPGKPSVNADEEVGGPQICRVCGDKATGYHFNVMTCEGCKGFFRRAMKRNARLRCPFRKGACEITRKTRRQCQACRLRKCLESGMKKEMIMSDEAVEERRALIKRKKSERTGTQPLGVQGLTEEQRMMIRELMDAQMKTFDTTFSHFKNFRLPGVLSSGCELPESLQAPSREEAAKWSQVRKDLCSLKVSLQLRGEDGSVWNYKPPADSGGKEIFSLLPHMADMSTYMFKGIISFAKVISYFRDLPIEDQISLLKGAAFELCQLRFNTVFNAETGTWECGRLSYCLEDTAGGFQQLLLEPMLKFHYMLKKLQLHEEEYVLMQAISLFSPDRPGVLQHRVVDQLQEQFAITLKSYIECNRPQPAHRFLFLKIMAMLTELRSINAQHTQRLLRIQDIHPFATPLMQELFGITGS
Sequence of Amine oxidase [flavin-containing] A (P21396 whole entry): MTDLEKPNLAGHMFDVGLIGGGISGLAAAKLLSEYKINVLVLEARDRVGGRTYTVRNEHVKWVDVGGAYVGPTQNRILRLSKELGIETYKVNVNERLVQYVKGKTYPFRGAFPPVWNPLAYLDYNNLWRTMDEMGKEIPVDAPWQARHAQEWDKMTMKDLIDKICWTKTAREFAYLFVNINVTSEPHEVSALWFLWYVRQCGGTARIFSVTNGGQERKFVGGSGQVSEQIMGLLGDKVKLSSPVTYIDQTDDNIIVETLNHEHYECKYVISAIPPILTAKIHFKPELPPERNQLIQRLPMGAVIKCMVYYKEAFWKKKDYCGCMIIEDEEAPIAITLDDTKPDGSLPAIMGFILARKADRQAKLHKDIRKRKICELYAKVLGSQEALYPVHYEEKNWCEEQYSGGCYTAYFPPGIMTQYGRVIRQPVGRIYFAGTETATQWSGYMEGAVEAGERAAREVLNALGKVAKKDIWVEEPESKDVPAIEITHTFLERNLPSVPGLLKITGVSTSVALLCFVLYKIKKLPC
Sequence of Vitamin K-dependent protein C (P04070 43-197 limits assumed): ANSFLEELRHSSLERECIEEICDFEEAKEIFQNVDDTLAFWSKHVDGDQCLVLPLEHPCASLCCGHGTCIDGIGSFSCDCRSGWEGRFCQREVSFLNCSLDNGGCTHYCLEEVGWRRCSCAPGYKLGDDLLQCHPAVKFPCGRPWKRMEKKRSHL
Sequence of Vitamin K-dependent protein C (P04070 212-461 limits assumed): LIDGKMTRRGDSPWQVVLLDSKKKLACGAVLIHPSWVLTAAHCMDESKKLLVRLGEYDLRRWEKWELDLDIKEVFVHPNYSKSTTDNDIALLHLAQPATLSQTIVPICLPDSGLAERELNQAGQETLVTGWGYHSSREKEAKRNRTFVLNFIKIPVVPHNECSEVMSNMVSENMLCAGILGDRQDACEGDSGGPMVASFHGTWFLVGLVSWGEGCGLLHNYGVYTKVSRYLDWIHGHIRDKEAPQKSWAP
Sequence of Cytochrome P450 1A2 (P05177 whole entry): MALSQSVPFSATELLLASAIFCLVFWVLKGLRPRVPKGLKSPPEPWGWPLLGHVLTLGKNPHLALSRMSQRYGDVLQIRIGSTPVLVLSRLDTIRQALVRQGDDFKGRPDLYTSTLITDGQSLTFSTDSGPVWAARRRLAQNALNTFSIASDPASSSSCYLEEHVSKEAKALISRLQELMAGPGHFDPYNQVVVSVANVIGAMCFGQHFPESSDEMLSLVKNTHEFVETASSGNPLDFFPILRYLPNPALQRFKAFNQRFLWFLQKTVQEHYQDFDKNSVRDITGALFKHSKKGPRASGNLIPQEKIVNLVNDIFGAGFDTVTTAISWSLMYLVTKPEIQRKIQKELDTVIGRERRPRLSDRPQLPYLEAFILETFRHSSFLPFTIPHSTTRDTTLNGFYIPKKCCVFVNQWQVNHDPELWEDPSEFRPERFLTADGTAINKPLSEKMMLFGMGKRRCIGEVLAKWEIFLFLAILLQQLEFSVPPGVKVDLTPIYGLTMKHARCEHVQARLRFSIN
Sequence of Amine oxidase [flavin-containing] B (P19643 whole entry): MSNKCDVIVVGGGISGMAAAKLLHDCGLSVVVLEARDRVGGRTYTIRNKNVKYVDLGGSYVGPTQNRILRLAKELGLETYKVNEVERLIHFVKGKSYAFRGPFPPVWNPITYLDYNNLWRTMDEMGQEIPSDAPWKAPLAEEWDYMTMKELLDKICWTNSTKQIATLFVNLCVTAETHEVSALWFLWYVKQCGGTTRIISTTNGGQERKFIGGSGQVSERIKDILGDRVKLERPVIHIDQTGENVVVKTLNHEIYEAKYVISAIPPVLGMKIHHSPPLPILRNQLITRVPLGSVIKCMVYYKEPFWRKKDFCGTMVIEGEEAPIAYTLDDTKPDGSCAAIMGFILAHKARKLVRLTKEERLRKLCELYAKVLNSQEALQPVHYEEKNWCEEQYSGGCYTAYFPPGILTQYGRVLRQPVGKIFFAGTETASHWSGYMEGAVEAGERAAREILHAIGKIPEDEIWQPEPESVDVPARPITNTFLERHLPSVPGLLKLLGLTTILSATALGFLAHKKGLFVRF
Sequence of Tissue-type plasminogen activator (P00750 whole entry): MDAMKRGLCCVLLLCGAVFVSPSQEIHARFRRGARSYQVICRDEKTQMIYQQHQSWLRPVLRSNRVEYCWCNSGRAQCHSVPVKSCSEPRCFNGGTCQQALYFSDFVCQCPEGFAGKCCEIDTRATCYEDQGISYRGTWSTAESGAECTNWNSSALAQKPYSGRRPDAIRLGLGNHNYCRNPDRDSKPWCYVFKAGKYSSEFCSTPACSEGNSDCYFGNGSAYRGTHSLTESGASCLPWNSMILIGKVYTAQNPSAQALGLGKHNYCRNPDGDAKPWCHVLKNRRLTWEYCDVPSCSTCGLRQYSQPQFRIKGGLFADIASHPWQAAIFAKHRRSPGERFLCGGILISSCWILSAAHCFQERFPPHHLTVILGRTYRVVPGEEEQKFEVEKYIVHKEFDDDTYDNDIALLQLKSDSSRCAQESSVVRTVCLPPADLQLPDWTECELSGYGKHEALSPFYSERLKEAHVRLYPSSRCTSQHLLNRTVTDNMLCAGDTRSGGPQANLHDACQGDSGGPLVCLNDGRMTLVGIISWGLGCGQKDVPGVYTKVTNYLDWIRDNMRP

Activity [1]: Not Active
Activity [2]: Not Active
Activity [3]: Not Active
Activity [4]: Not Active
clearance [5]: 27 mL/min/kg
Vd [6]: 3.3 L/kg
half-life [7]: 1.6 h
MRT [8]: 2 h
Cmax [9]: 2200 ng/mL
Tmax [10]: 0.6 h
bioavailability [11]: 55%
clearance [12]: 1.9 mL/min/kg
Vd [13]: 0.96 L/kg
half-life [14]: 8.6 h
MRT [15]: 9 h
Cmax [16]: 2800 ng/mL
Tmax [17]: 1.3 h
bioavailability [18]: 77%
clearance [19]: 11 mL/min/kg
Vd [20]: 2.3 L/kg
half-life [21]: 14 h
MRT [22]: 4 h
Cmax [23]: 2100 ng/mL
Tmax [24]: 1.8 h
bioavailability [25]: 28%
Ki (Prothrombin): 2.3 µM
Ki [26]: > 18 µM
Ki [27]: > 7.8 µM
Ki (Plasminogen): > 16 µM
Ki [28]: 0.665 µM
fraction unbound [29]: 0.28
IC50 (Cytochrome P450 3A4 [30]): > 40 µM
IC50 (Cytochrome P450 3A4 [31]): > 200 µM
IC50 (Cytochrome P450 2D6 [32]): > 200 µM
IC50 (Cytochrome P450 2C9 [33]): > 200 µM
IC50 (Cytochrome P450 2C19 [34]): > 200 µM
Activity [35]: Not Active
IC50 (Cytochrome P450 1A2): > 40 µM
IC50 (Cytochrome P450 2D6 [37]): > 40 µM
IC50 (Cytochrome P450 3A4 [38]): 39 µM
IC50 (Cytochrome P450 2C19 [39]): 51 µM and 40 µM
IC50 (Cytochrome P450 2C9 [40]): 43 µM and > 40 µM
SMILES: Cc1cc2cc(N=C(NC(=O)c3ccc(C(=O)N(C)C)nc3)N[C@H]3CCCCN(CC(=O)N4CCCC4)C3=O)ccc2o1
Activity [36]: Not Active
